In PMC9868778 (Planta Medica, 2022):
Where “and” joins values, the source holds several entries; their conditions need not be identical. Identical values can stand only once. Like-named read-outs stand apart in the source and are kept apart here.

Tests used:
[1] = Perfusion system adherence test; assay type: in vitro ADME; details: % of initially analyzed concentration, 360 min, 5 µM in PM, n = 3
How it was run: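 No placenta in the chamber; only the maternal circuit was run, for 360 min. Test compound was dissolved directly in perfusion medium at a final 5 µM and run on its own. Quantified by U(H)PLC-MS/MS and expressed as % of the initial maternal concentration. Three independent experiments, mean ± SD.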

placental tissue [2] = assay: Viability and functionality of placental tissue during ex vivo perfusion; design: species or system human
How it was run: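 Ex vivo perfusion of human placental cotyledons with 100 mL medium per circuit. Fetal circuit gassed with 95% N2/5% CO2, maternal with 95% air/5% CO2. […] Glucose and lactate were measured by blood gas analyser at the start and end of perfusion; β-hCG and leptin by ELISA. Values were normalized to perfusion time and cotyledon weight; Brown-Forsythe/Welch ANOVA with Dunnett's T3.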

[3] = for transfer across the placental barrier (maternal to fetal circuit): 5 µM added to maternal circuit, 360 min perfusion; for time to steady-state concentration: 5 µM in maternal circuit; for M perfusate (% found): maternal perfusate after 360 min; for M perfusate (% found) / F perfusate (% found): % of initial amount; for steady-state concentration, fetal side / steady-state concentration, maternal side: % of initially analyzed concentration in the maternal sample; for F perfusate (% found): fetal perfusate after 360 min
[4] = Fraction unbound in placental homogenate; assay type: in vitro ADME, human; details: for fraction unbound at 240 min, 2 µM: human, placental homogenate (5-fold diluted in PBS)
[5] = Stability of compounds in PBS, perfusion medium and placental homogenate; assay type: in vitro ADME, human; details: 360 min, 4 °C and 37 °C
placental tissue [6] = assay: Histopathological evaluation of perfused placental tissue; design: species or system human
How it was run: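 Human placental tissue after ex vivo perfusion: sections taken immediately afterwards from the perfused area, the non-perfused area and the transitional area. Fixed in 4% paraformaldehyde ≥24 h, paraffin-embedded, cut at 2–3 µm. Stained with H&E, plus a modified Gram stain (Braun-Brenn) to check for bacterial contamination. Scored for intravascular thrombi, cytotrophoblast vacuolization, hydropic villous changes and villous endothelium viability, compared against non-perfused tissue.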

5-HT 1A receptors = details: expressed in human CHO cell membranes ref 22; cited from earlier work
serotonin transporter = details: expressed in murine S6 cells ref 23; cited from earlier work
[7] = system: noradrenaline transporter; details: expressed in murine N1 cells ref 23; cited from earlier work
[8] = 5 µM, compared with antipyrine control perfusions
[9] = during 360 min, control perfusions
[10] = perfused tissue, individual experiments 1-4
[11] = perfused tissue, individual experiments 1-4, listed as Protopine

Compound	adherence to perfusion equipment (compound lost) [1]	effect on placental viability and metabolic activity (glucose consumption, lactate production) (placental tissue [2]; [8])	transfer across the placental barrier (maternal to fetal circuit) [3]	time to steady-state concentration [3]	M perfusate (% found) [3]	fraction unbound at 240 min, 2 µM [4]	steady-state concentration, fetal side [3]	steady-state concentration, maternal side [3]	F perfusate (% found) [3]	also measured
CN1C(=O)CN=C(c2ccccc2)c2cc(Cl)ccc21 [diazepam]	54.8% and 54.8 ± 12.7%	did not impair placental viability and metabolic activity	crossed the human placental barrier	approximately 45 min	7.9%	–	–	–	–	steady-state concentration (side not specified) ([3]; % of initially analyzed concentration, slow decrease until 360 min): 24%
CN(C)CCCC1(c2ccc(F)cc2)OCc2cc(C#N)ccc21 (stereo not drawn) [citalopram]	48.4% and 48.4 ± 12.9%	did not impair placental viability and metabolic activity	crossed the human placental barrier	approximately 60 min	11.4%	0.21 ± 0.01	11%	22%	6.4%	–
Cc1cc(=O)n(-c2ccccc2)n1C [antipyrine]	7.4 ± 4.7%	–	readily crossed the placental barrier	approximately 120 min	22.0%	1	–	–	19.8%	leptin production (placental tissue [2]; control perfusions): 334.8 pg/g/min; β-hCG production (placental tissue [2]; control perfusions): 95.7 mU/g/min; lactate production (placental tissue [2]; [9]): 0.27 µmol/g/min; total glucose consumption (placental tissue [2]; [9]): 0.39 µmol/g/min; time to equilibrium between maternal and fetal circuits ([3]; connectivity control in perfusions with protopine): 120 to 240 min
protopine	20.4% and 20.4 ± 9.5%	did not impair placental viability and metabolic activity	rapidly transferred from the maternal to the fetal circuit	–	23.1%	–	~20%	approximately 27%	14.0%	Fraction unbound (fu,hom) ([4]; placental homogenate vs PBS, 2 µM, 240 min, 37 °C, 3 donors): 0.48 ± 0.04; stability in PM [5]: slightly less stable; effect on β-hCG and leptin production (placental tissue [2]; [8]): did not inhibit; effect on placental viability and metabolic activity (glucose consumption, lactate production) (placental tissue [2]; 5 µM, compared with antipyrine control perfusions, listed as Protopine): did not affect placental viability or functionality; damage of placental tissue (endothelium, vascular rupture, thrombi, trophoblast vacuolization) (placental tissue [6]; overall assessment): did not cause apparent damage of placental tissue; Thrombi in vessels of stem villi (placental tissue [6]; [10]): 0%; Thrombi in villous vessels (placental tissue [6]; [10]): 5%; Thrombi in villous vessels (placental tissue [6]; [11]): 1% and 0%; Vacuolated trophoblast in villi (placental tissue [6]; [11]): 0% and 20% and 1% (2×); transfer across the placental barrier (maternal to fetal circuit) ([3]; listed as Protopine): transferred from the maternal to the fetal circuit; fetal-maternal concentration ratio (FM ratio) ([3]; after 360 min, antipyrine from control perfusions): 0.75; Final recovery (% found) ([3]; sum of fetal and maternal perfusates, sampling and system adherence, 360 min): 71.4 ± 8.6%; ligand at 5-HT 1A receptors (5-HT 1A receptors): ligand at 5-HT 1A receptors; inhibition of serotonin transporter (serotonin transporter): inhibitor; inhibition of noradrenaline transporter [7]: inhibitor
